The values below come from ChEMBL document CHEMBL1139474, “Cellular apoptosis and cytotoxicity of phenolic compounds: a quantitative structure-activity relationship study” (J Med Chem, 2005).

Molecules are shown by their SMILES.

The IC50 is the concentration that inhibits the measured activity by half.

For data set [1], the system named is CCRF-CEM. Briefly: Cytotoxicity against human CCRF-CEM cells.
Data set [2] in a line: Cytotoxicity against human CEM/VLB cells.
The test system of data set [3] is L1210. The data set can be described thus: Activity against caspase-mediated apoptosis in mouse L1210 cells at 0.1 mM. In kind it is functional.
The subject of data set [4] is L1210. Briefly: Cytotoxicity against mouse L1210 cells. The settings on record: for log(1/ID50): mouse, l1210.
Data set [5] has as its system MCF7. Briefly: Cytotoxicity against human MCF7 cells.
In data set [6] the test system is L1210. Briefly: Activity against caspase-mediated apoptosis in mouse L1210 cells. In kind it is functional.
In data set [7] the test system is HL-60. Briefly: Cytotoxicity against human HL60 cells. In kind it is cell-based. The essentials: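 HL-60 cells grown at 37 °C in RPMI with L-glutamine and 10% FBS, then seeded at (2–5) × 10⁴ cells/mL, in duplicate, at eight or more concentrations. Compounds were diluted in unsupplemented RPMI and added 1:10. After 48 h of continuous exposure, CyQUANT GR nucleic-acid dye fluorescence was read (ex 485/em 530 nm). IC50 is the concentration giving 50% lower fluorescence than controls, taken from the dose-response curve.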

The subject of data set [8] is L1210. The data set can be described thus: Induction of apoptosis in mouse L1210 cells at 151 uM. The data set is classed as functional. The essentials: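 L1210 cells at 4 × 10⁴ cells/mL were incubated with or without the phenol for 12 h at 37 °C. Caspase activity was then measured in a homogeneous fluorimetric assay: DEVD-rhodamine 110 substrate in incubation buffer was added for 2 h at 37 °C, and fluorescence was read at 521 nm with excitation at 490 nm.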

Data set [9] deals with HL-60. The data set can be described thus: Induction of DNA fragmentation in human HL60 cells after 16 hrs. The data set is classed as functional, cell-based. The settings on record: HL-60, 16 h.

With `CCc1ccc(O)cc1`, the “log(1/ID50)” value in data set [1] was found to be 3.79; in data set [2], 3.84; in data set [4] it was 3.86; in [5] it was 2.91. In data set [3], this compound showed an Activity of less than 15%.

As to `NC(=O)c1ccc(O)cc1`, the “log(1/ID50)” value in data set [1] was 2.23; in data set [2], 2.38; in [4], 2.48. The compound also came in with an Activity in data set [3] of less than 15%.

As for `NS(=O)(=O)c1ccc(O)cc1`, the “log(1/ID50)” value is 2.31 in data set [1], 2.11 in data set [2] and 2.5 in [4]. The compound further had an Activity in data set [3] of less than 15%.

The compound `Oc1ccc(Oc2ccccc2)cc1` gave an Activity in data set [3] of less than 15%. Moreover, the “log(1/ID50)” value came to 0.19 in data set [6], 4.97 in data set [4] and 3.99 in [5].

The compound `CCCCc1ccc(O)cc1.Cl` came in with an Activity in data set [3] of less than 15%. Also, the “log(1/ID50)” value in data set [7] amounted to 3.52.

Turning to `CCCCCCOc1ccc(O)cc1`, the “log(1/ID50)” value in data set [1] is recorded as 5.34; in [2], 5.37; in [4] it was 5.5. This compound also displayed an Activity in data set [3] of less than 15%.

On to `CCCc1ccc(O)cc1`, for which the “log(1/ID50)” value in data set [1] is reported as 3.72; in data set [2], 3.73; in data set [4], 4.04. This compound also had an Activity in data set [3] of less than 15%.

Take `Oc1ccc(I)cc1`: the “log(1/ID50)” value in data set [1] was determined as 4.29; in [2], 3.86; in data set [4] it was 3.86. In addition, in data set [3], the Activity was less than 15%.

As to `CCOc1ccc(O)cc1` [1-hydroxy-4-ethoxybenzene], the Activity in data set [3] was less than 15%. Besides, the figures for the “log(1/ID50)” value in data set [4] and in [5] were 4.64 and 3.7, respectively.

For `CCCOc1ccc(O)cc1` [1-hydroxy-4-propoxybenzene], the Activity in data set [3] is reported as less than 15%. Also, the results for the “log(1/ID50)” value in data set [6], in data set [4] and in data set [7] were 0.09, 4.85 and 3.7, respectively.

Regarding `Cl.Nc1ccc(O)cc1` [4-AMINOPHENOL HYDROCHLORIDE], the “log(1/ID50)” value was determined as 4.61 in [1], 1.94 in [2], 5.09 in data set [4] and 4.5 in data set [7]. The compound further returned an Activity in [3] of less than 15%.

Regarding `CC(C)(c1ccc(O)cc1)c1ccc(O)cc1` [BISPHENOL A], the “log(1/ID50)” value in data set [1] came to 4.18; in [2] it was 3.96. This compound also came in with an Activity in data set [3] of less than 15%.

For `COc1ccc(O)c(C(C)(C)C)c1.COc1ccc(O)cc1C(C)(C)C` [BUTYLATED HYDROXYANISOLE], the Activity in data set [8] stood at 15%. In data set [9], this compound showed a half-maximal inhibitory concentration (IC50) of 1.38 mM. Moreover, the entries for the “log(1/ID50)” value in data set [6] and in [4] were 2.71 and 3.82, respectively.

Regarding `Cc1cc(C(C)(C)C)c(O)c(C(C)(C)C)c1` [BUTYLATED HYDROXYTOLUENE], the IC50 in [9] turned out to be 3.18 mM; in [4] (Mus musculus, L1210) it was 0.0912 mM. Besides, the results for the “log(1/ID50)” value in data set [6] and in data set [4] were 2.09 and 4.04, respectively.

With `CC/C(=C(/CC)c1ccc(O)cc1)c1ccc(O)cc1` [DIETHYLSTILBESTROL], the “log(1/ID50)” value in data set [7] turned out to be 4.

As to `C[C@]12CCc3c(ccc4cc(O)ccc34)[C@@H]1CCC2=O` [EQUILENIN], the “log(1/ID50)” value in [7] is reported as 3.9.

Consider `C[C@]12CC[C@@H]3c4ccc(O)cc4CC[C@H]3[C@@H]1CC[C@@H]2O` [ESTRADIOL], for which, in data set [7], the “log(1/ID50)” value is given as 3.6.

Take `COc1ccc(O)cc1` [MEQUINOL]: the “log(1/ID50)” value in data set [1] is 4.41; in [2], 4.36; in data set [6] it was 0.02; in data set [7], 3.6. In data set [3], this compound displayed an Activity of less than 15%.

On to `O=[N+]([O-])c1ccc(O)cc1` [P-NITROPHENOL], for which the “log(1/ID50)” value in data set [1] is 3.28; in [2], 3.36; in [6], 1; in data set [4] it was 3.45. Moreover, the Activity in data set [3] is reported as less than 15%.

Regarding `Oc1ccc(Cl)cc1` [PARACHLOROPHENOL], the figures for the “log(1/ID50)” value in data set [1], in data set [2] and in data set [4] were 3.45, 3.89 and 4.29, respectively. The Activity in data set [3] is reported as less than 15%.

Regarding `Oc1ccccc1` [PHENOL], the “log(1/ID50)” value is listed as 3.27 in data set [1]; 2.65 in data set [2]; -0.2 in data set [6]; 3.27 in [4]; 3.05 in data set [7]; 2.56 in data set [5]. The compound further registered an Activity in data set [3] of less than 15%.

`Oc1cccc(O)c1` [RESORCINOL] returned an Activity in data set [3] of less than 15%. Also, the figures for the “log(1/ID50)” value in [6] and in data set [4] were 0.79 and 3.46, respectively.

With `Cc1ccc(O)cc1` [p-CRESOL], the “log(1/ID50)” value in [1] turned out to be 3.82; in data set [2] it was 4.05; in data set [4], 3.85; in data set [7] it was 3.35. Further, the Activity in data set [3] is given as less than 15%.
